Source: ChEMBL document CHEMBL5335784, “Discovery of a novel 1,3,4-oxadiazol-2-one-based NLRP3 inhibitor as a pharmacological agent to mitigate cardiac and metabolic complications in an experimental model of diet-induced metaflammation” (Eur J Med Chem, 2023)
Calls of active or inactive are those of the source.

Key:
[1] = test system: Rattus norvegicus; assay: (§1) Cardioprotective activity against ischemia/reperfusion-induced myocardial injury and high diet fed obese Wistar rat model assessed as decrease in LDH activity in coronary effluents at 20 mg/kg/day, ip administered for 4 weeks followed by excised heart exposed to global ischemia for 30 mins and reperfusion for 120 mins and measured during first 20 mins of reperfusion by spectrophotometric analysis; assay type: functional, organism-based
Method in brief: (§2)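 HFD or SD rats, dosed 20 mg/kg/day i.p. for the final 28 days, anaesthetised with ethyl carbamate (2 g/kg i.p.). Hearts Langendorff-perfused with Krebs–Henseleit buffer (pH 7.4, 37 °C, 12 ml/min); 40 min stabilization, 30 min global no-flow ischemia, 120 min reperfusion. Coronary effluent collected on ice before ischemia and at 10, 20, 30 min reperfusion; LDH activity by McQueen method. n=6–7.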

[2] = Effect on glyco-metabolic profile in standard diet fed Wistar rat assessed as effect on triglyceride level in plasma at 20 mg/kg/day, ip administered for 4 weeks; assay type: toxicity, organism-based; conditions: in vivo, 672 h
Method in brief: (§3)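 Rats fed HFD or SD for 12 weeks, dosed 20 mg/kg/day i.p. in saline/2% DMSO/5% Cremophor-EL during the final 28 days. Serum obtained after sacrifice by centrifuging blood at 2000 x g, 10 min, 4 °C. Glucose read by glucometer; total, HDL and LDL cholesterol and triglycerides measured with commercial kits. n=6–7 per group.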

[3] = Drug metabolism in PBS assessed as half time for compound hydrolysis to 2-(5-(2-Chlorobenzyl)-2-oxo-1,3,4-oxadiazol-3(2H)-yl)acetic acid at 100 uM at pH 7.4 by RP-HPLC analysis; assay type: ADME
Method in brief: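 Compound added from 10 mM DMSO stock to 50 mM PBS, pH 7.4, 37 °C. Sampled over 48 h and quantified by RP-HPLC (phenyl column, 226/254 nm) against external standards of ester and acid.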

[4] = test system: Rattus norvegicus; assay: (§4) Inhibition of ischemia/reperfusion-induced oxidative stress in ischemia/reperfusion-induced myocardial injury and standard diet fed Wistar rat model assessed as decrease in cardiac MDA level at 20 mg/kg/day, ip administered for 4 weeks followed by excised heart exposed to global ischemia for 30 mins and reperfusion for 120 mins by TBARS assay; assay type: functional, organism-based
Method in brief: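 Same rat diet, dosing and Langendorff ischemia/reperfusion protocol. LV homogenized 10% w/v in 0.9% KCl pH 7.4. Homogenate heated at 100 °C for 15 min with TCA and TBA plus butylated hydroxytoluene, centrifuged, and read at […]. MDA expressed as nmol/g heart tissue, compared with sham hearts perfused for 190 min.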

[5] = test system: Rattus norvegicus; assay: Antiinflammatory activity against high fat diet fed-induced metaflammation Wistar rat model assessed as reduction in HFD-induced anthropometric alterations by measuring reduction in heart weight at 20 mg/kg/day, ip administered for 4 weeks; assay type: functional, organism-based
Method in brief: (§5)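 Male Wistar rats on high-fat diet (60% kcal fat) or standard diet for 12 weeks; 20 mg/kg/day i.p. or vehicle (saline, 2% DMSO, 5% Cremophor-EL) over the last 28 days. Body weight recorded weekly. After sacrifice, abdominal, epididymal, retroperitoneal and perirenal fat, liver and heart excised and weighed. Cardiac somatic index = heart weight/body weight ×100. n=6–7 per group.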

[6] = Effect on glyco-metabolic profile in standard diet fed Wistar rat assessed as effect on HDL cholesterol level in plasma at 20 mg/kg/day, ip administered for 4 weeks; assay type: toxicity, organism-based; conditions: in vivo, 672 h; method in brief: as §3
[7] = Effect on developed LVP recovery in high diet fed obese Wistar rat model at 20 mg/kg/day, ip administered for 4 weeks (reference value: 54 +/-6 mmHg); assay type: toxicity, organism-based; conditions: in vivo, 672 h
[8] = test system: Rattus norvegicus; assay: Antiinflammatory activity against high fat diet fed-induced metaflammation Wistar rat model assessed as reduction in HFD-induced anthropometric alterations by measuring reduction in perirenal fat deposition at 20 mg/kg/day, ip administered for 4 weeks; assay type: functional, organism-based; method in brief: as §5
[9] = test system: Rattus norvegicus; assay: as §1, with “first 10” for “first 20”; assay type: functional, organism-based; method in brief: as §2
[10] = Effect on IL-1 beta level in standard diet fed Wistar rat serum at 20 mg/kg/day, ip administered for 4 weeks by ELISA; assay type: toxicity, organism-based; conditions: in vivo, 672 h
Method in brief: (§6)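 Male Wistar rats on HFD or SD for 12 weeks received 20 mg/kg/day i.p. (saline, 2% DMSO, 5% Cremophor-EL) or vehicle for the last 28 days. Circulating IL-1β, TNF-α, BNP and Gal-3 quantified by ELISA in blood collected after sacrifice. n=6–7 per group.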

[11] = test system: Rattus norvegicus; assay: as §1, with “and standard” for “and high”, “fed” for “fed obese”, “first 10” for “first 20”; assay type: functional, organism-based; method in brief: as §2
[12] = Cytotoxicity against human THP-1 cells assessed as reduction in cell viability measured after 72 hr by MTT assay; assay type: toxicity, cell-based; conditions: read-out: TC50
Method in brief: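 Undifferentiated THP-1 cells exposed to 0.1–100 μM compound for 72 h. Viability read by MTT reduction at 570 nm. TC50 from concentration–response; three experiments.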

[13] = test system: Rattus norvegicus; assay: Antiinflammatory activity against high fat diet fed-induced metaflammation Wistar rat model assessed as reduction in serum IL-1 beta level at 20 mg/kg/day, ip administered for 4 weeks by ELISA; assay type: functional, organism-based; method in brief: as §6
[14] = test system: Rattus norvegicus; assay: as §4, with “inflammation” for “oxidative stress”, “IL-1 beta” for “MDA”, “ELISA” for “TBARS assay”; assay type: functional, organism-based
Method in brief: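 Male Wistar rats on standard or 60% kcal fat diet for 12 weeks; last 28 days i.p. 20 mg/kg/day in saline with 2% DMSO and 5% Cremophor-EL, or vehicle. Hearts perfused by Langendorff with KH buffer at 12 ml/min, 37°C, then 40 min stabilization, 30 min global no-flow ischemia and 120 min reperfusion. Cytokines measured in LV tissue; n=6–7 per group.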

[15] = test system: Rattus norvegicus; assay: Antiinflammatory activity against high fat diet fed-induced metaflammation Wistar rat model assessed as reduction in HFD-induced anthropometric alterations by measuring reduction in epididymal fat deposition at 20 mg/kg/day, ip administered for 4 weeks; assay type: functional, organism-based; method in brief: as §5
[16] = test system: Rattus norvegicus; assay: as §1, with “standard” for “high”, “fed” for “fed obese”; assay type: functional, organism-based; method in brief: as §2
[17] = Effect on left ventricular end diastolic pressure in standard diet fed Wistar rat model at 20 mg/kg/day, ip administered for 4 weeks (reference value: 3+/-1 mm Hg); assay type: toxicity, organism-based; conditions: in vivo, 672 h
[18] = test system: Rattus norvegicus; assay: Cardioprotective activity against high fat diet fed-induced metaflammation Wistar rat model assessed as reduction in myocardial damage by measuring reduction in plasma LDH level at 20 mg/kg/day, ip administered for 4 weeks; assay type: functional, organism-based
[19] = Effect on BNP level in standard diet fed Wistar rat plasma at 20 mg/kg/day, ip administered for 4 weeks; assay type: toxicity, organism-based; conditions: in vivo, 672 h; method in brief: as §6
[20] = test system: Rattus norvegicus; assay: as §4, with “NLRP3 inflammasome activation” for “oxidative stress”, “NLRP3 protein expression” for “cardiac MDA level”, “immunoblot analysis” for “TBARS assay”; assay type: functional, organism-based
Method in brief: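 Left ventricles from Langendorff hearts (30 min global ischemia/120 min reperfusion) of HFD or SD rats dosed 20 mg/kg/day i.p. for the final 28 days. Tissue homogenized in RIPA buffer with protease/phosphatase inhibitors. 50 μg protein run on 8% SDS-PAGE and immunoblotted for NLRP3 (1:500), normalized to β-actin by densitometry; n=4 per group.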

[21] = test system: Rattus norvegicus; assay: Antiinflammatory activity against high fat diet fed-induced metaflammation Wistar rat model assessed as reduction in HFD-induced anthropometric alterations by measuring reduction in retroperitoneal fat deposition at 20 mg/kg/day, ip administered for 4 weeks; assay type: functional, organism-based; method in brief: as §5

CCOC(=O)Cn1nc(Cc2ccccc2Cl)oc1=O
76.5 µM: CC50 at 72 h [12]
active: Activity [1] | inhibition [4] | Activity [5] | Activity [8] | Activity [9] | Activity [11] | Activity [13] | inhibition [14] | Activity [15] | Activity [16] | Activity [18] | inhibition [20] | Activity [21]
64 mmHg: Activity [7]
Non-Toxic: Activity [2] | Activity [6] | Activity [10] | Activity [19]
3 mmHg: Activity [17]
> 48 h: half-life at 100 µM [3]
